{
  "source": "paper PMC5402713",
  "about": "(Pain, 2017)",
  "key": {"mouse TRPM3α2 [1]": {"molecular_target": "T1, mouse TRPM3α2 (Mus musculus, UniProt J9SQF3)", "T1 sequence (J9SQF3 1-1709 isoform J9SQF3-12)": "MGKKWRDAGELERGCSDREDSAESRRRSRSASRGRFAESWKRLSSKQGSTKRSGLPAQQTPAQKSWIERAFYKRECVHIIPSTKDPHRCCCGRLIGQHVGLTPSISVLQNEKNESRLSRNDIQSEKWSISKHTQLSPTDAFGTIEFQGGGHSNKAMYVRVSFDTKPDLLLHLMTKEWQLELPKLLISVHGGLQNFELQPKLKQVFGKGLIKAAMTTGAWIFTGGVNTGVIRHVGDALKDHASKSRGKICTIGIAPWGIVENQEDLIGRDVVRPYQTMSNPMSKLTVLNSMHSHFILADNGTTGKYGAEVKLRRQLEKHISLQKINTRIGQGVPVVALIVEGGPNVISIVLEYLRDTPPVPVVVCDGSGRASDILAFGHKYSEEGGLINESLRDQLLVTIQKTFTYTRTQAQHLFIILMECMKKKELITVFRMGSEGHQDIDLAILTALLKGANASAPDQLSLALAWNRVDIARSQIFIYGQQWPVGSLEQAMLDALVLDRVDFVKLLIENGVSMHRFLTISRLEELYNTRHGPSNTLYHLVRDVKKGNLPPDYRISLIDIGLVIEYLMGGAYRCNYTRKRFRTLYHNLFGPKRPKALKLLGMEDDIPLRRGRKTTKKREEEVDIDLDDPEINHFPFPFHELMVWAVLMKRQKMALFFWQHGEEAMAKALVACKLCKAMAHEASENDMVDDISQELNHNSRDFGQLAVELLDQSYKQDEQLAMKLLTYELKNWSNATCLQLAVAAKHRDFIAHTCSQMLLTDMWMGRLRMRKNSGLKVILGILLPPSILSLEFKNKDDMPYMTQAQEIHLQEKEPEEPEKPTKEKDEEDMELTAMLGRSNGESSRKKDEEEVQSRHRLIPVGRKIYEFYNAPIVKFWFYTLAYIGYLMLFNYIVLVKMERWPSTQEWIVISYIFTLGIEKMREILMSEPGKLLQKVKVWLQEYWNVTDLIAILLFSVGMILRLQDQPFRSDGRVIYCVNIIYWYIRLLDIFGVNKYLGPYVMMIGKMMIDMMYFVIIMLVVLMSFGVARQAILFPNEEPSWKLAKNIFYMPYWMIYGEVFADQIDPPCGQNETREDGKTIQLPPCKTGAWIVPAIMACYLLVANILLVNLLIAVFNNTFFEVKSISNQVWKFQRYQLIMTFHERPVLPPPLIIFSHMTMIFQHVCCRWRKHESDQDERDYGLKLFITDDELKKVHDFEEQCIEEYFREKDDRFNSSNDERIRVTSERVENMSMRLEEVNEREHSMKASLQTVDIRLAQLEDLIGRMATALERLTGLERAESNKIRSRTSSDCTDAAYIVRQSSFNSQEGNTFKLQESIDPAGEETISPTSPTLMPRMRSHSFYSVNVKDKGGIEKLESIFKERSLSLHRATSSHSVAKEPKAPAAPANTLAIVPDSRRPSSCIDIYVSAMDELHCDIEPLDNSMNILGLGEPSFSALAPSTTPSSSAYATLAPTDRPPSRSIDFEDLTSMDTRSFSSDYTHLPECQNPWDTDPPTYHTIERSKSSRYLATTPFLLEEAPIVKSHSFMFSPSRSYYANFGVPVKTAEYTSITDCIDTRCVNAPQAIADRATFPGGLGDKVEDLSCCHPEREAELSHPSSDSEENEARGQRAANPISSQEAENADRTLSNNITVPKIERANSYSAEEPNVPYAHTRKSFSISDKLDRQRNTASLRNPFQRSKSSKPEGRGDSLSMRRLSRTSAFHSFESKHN", "type": "cell-based", "details": "for TRPM3 inhibition relative to mefenamic acid: primary screen, data not shown; for Hill coefficient of TRPM3 inhibition: Fluo-4-loaded HEKmTRPM3 cells, PregS-induced Ca2+ signal"}, "[2]": {"details": "physiological pH, no reference given; cited from earlier work"}, "mouse TRPM3α2 [3]": {"molecular_target": "T1, mouse TRPM3α2", "assay": "Whole-cell patch-clamp of TRPM3 currents in HEKmTRPM3 cells", "type": "cell-based"}, "human ankyrin-like TRPA1": {"molecular_target": "human ankyrin-like TRPA1 (Homo sapiens, UniProt O75762)", "sequence (O75762 whole entry)": "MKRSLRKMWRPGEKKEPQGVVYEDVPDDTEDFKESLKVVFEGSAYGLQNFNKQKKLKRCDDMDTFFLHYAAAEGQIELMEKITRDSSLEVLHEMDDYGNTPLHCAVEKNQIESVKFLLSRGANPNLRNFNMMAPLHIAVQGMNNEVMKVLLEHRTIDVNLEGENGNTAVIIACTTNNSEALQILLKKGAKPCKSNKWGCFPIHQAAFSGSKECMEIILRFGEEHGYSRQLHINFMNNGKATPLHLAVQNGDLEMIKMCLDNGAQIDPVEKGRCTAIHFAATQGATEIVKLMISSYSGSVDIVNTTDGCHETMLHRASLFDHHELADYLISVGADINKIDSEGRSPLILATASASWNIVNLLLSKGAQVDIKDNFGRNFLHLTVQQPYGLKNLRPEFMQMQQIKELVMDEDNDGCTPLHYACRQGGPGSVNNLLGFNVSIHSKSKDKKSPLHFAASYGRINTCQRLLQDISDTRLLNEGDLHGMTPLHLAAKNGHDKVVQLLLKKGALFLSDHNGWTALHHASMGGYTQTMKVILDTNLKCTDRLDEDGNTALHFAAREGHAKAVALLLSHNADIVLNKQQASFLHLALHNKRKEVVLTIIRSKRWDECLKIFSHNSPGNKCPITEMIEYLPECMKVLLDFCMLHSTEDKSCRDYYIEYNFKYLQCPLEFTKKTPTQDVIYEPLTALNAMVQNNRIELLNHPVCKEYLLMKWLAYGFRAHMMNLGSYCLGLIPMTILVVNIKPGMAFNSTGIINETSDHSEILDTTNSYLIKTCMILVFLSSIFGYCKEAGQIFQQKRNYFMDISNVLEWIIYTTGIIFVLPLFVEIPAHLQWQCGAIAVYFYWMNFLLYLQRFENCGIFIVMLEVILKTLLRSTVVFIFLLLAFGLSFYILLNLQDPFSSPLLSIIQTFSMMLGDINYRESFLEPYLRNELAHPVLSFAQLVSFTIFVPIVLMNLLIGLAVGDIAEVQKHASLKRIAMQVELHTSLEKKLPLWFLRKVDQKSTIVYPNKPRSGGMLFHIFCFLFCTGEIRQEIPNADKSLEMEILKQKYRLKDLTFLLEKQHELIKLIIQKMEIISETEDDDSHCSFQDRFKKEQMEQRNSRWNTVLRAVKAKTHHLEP", "assay": "Selectivity Ca2+ assay in HEKhTRPA1 cells, AITC-stimulated", "type": "cell-based", "details": "AITC 30 μM; for Inhibition of AITC-induced TRPA1 activation: drug up to 50 μM", "summary_of_the_method": "(§1)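 Stable HEK293 lines expressing human TRPA1, rat TRPV1 or human TRPM8 were loaded in suspension with Fluo-4/AM (4 μM, 30 min, 37°C) and resuspended in HEPES-buffered saline, pH 7.4. Cells were pre-exposed to test compound in 384-well plates. After baseline reading, cells were stimulated with 30 μM AITC (TRPA1), 2 μM capsaicin (TRPV1) or 300 μM menthol (TRPM8). Background-corrected fluorescence was normalized to initial intensity (F/F₀).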"}, "TRPA1": {"system": "TRPA1", "details": "read-out: EC50 of TRPA1 activation; cited from earlier work"}, "human TRPM8": {"molecular_target": "human TRPM8 (Homo sapiens, UniProt Q7Z2W7)", "sequence (Q7Z2W7 whole entry)": "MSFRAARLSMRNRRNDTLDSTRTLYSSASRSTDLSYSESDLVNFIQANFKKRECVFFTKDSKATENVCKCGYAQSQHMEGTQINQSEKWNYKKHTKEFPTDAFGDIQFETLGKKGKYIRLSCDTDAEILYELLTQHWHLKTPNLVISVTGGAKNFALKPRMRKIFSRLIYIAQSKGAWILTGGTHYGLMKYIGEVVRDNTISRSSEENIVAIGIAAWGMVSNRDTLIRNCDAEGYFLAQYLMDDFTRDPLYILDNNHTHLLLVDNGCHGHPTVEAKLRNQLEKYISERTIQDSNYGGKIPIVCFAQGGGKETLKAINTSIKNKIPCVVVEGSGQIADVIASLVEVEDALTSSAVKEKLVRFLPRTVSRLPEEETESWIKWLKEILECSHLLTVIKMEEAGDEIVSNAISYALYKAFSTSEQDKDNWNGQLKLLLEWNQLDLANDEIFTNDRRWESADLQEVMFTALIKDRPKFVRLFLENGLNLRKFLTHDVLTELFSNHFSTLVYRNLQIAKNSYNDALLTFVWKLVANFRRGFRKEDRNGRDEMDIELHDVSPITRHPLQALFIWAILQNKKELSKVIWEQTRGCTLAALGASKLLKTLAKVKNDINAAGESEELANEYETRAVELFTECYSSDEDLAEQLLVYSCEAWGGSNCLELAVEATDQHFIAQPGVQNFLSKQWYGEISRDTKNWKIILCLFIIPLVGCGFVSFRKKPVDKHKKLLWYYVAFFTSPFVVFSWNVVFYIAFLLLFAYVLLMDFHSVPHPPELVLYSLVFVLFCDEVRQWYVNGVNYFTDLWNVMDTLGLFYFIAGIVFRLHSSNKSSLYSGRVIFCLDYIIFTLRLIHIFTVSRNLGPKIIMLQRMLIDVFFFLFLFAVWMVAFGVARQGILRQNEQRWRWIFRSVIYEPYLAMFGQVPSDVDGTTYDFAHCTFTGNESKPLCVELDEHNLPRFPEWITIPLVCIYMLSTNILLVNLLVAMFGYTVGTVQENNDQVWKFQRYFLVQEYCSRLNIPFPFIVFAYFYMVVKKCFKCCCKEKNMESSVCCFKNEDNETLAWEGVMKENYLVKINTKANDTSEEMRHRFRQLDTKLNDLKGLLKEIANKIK", "assay": "Selectivity Ca2+ assay in HEKhTRPM8 cells, menthol-stimulated", "type": "cell-based", "details": "menthol 300 μM, drug up to 50 μM", "summary_of_the_method": "as §1"}, "human TRPM2": {"molecular_target": "human TRPM2 (Homo sapiens, UniProt O94759)", "assay": "H2O2-induced [Ca2+]i signals in HEK cells expressing human TRPM2", "type": "cell-based", "details": "diclofenac at concentrations above 1 μM, data not shown"}, "[4]": {"details": "cited from earlier work"}, "C57BL/6J mice [5]": {"system": "C57BL/6J mice", "assay": "Tail immersion test", "type": "in vivo, mouse", "details": "primidone 1 mg·kg^−1 i.p., 48°C", "summary_of_the_method": "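Tail immersion in male C57BL/6J mice given test compound at 1 mg·kg⁻¹ i.p. or vehicle (0.5% Tween 20). Each mouse was restrained in a 50 mL conical tube, and the distal half of the tail was dipped in water at 48.0 ± 0.5°C. Latency to vigorous tail flexion was recorded, with a 15 s cutoff. n = 10 each; mean ± SEM.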"}, "C57BL/6J mice [6]": {"system": "C57BL/6J mice", "assay": "Pregnenolone sulfate-induced chemical pain in mice", "type": "in vivo, mouse", "details": "for Nociception as duration per single response, compared with controls: data not shown", "summary_of_the_method": "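Mice received i.p. test compound (0.5, 2, 10 mg·kg⁻¹, suspended in 0.5% Tween 20) or vehicle. After 20 min, 5 nmol PregS (in sterile water, 10 μL total) was injected into the right hind paw. Over 180 s, observers recorded latency to the first response, number of responses and total duration of licking, lifting and shaking. n = 8 each; mean ± SEM; one-way ANOVA.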"}, "rat TRPV1": {"molecular_target": "rat TRPV1 (Rattus norvegicus, UniProt O35433)", "sequence (O35433 whole entry)": "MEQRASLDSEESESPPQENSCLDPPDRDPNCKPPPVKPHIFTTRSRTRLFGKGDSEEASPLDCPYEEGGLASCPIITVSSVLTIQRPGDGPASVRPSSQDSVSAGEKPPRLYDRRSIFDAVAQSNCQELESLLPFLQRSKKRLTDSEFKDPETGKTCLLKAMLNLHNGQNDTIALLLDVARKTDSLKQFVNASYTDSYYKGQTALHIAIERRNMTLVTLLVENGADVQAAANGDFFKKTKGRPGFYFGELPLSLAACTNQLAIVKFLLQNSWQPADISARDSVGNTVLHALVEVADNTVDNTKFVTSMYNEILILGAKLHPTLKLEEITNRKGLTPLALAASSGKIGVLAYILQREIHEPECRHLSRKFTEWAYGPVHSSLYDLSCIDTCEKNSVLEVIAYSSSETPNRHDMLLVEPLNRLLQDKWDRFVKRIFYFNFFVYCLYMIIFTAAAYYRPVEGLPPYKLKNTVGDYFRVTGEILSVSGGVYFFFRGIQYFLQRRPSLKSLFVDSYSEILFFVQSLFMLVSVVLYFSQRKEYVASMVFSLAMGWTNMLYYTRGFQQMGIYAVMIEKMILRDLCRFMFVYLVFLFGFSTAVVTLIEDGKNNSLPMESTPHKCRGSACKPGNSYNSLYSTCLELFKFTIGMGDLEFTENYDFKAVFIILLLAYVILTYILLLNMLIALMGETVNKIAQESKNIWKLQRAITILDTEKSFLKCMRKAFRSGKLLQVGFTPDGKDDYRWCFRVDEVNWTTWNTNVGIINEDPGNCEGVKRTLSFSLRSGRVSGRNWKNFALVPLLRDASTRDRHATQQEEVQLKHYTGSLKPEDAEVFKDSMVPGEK", "assay": "Selectivity Ca2+ assay in HEKrTRPV1 cells, capsaicin-stimulated", "type": "cell-based", "details": "capsaicin 2 μM, drug up to 50 μM", "summary_of_the_method": "as §1"}, "mouse TRPM3α2 [7]": {"molecular_target": "T1, mouse TRPM3α2", "type": "cell-based", "details": "10 μM primidone, temperature 22 to 37°C, Fura-2"}, "rat DRG neurones": {"system": "rat DRG neurones", "assay": "Single-cell Fura-2 [Ca2+]i measurement in isolated rat DRG neurones", "type": "cell-based", "details": "10 μM primidone"}, "C57BL/6J mice [8]": {"system": "C57BL/6J mice", "assay": "Hot plate test", "type": "in vivo, mouse", "details": "52°C", "summary_of_the_method": "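Male C57BL/6J mice were placed on a 52°C hot plate 20 min after i.p. test compound (0.5, 2, 10 mg·kg⁻¹ in 0.5% Tween 20) or vehicle. Latency to the first nocifensive hind-paw response was recorded, with a 45 s cutoff. Mean ± SEM; one-way ANOVA.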"}, "C57BL/6J mice [9]": {"system": "C57BL/6J mice", "assay": "CFA-induced inflammatory thermal hyperalgesia, hot plate", "type": "in vivo, mouse", "details": "primidone 1 mg·kg^−1 i.p., 24 hours after CFA"}, "human TRPM3α2": {"molecular_target": "human TRPM3α2 (Homo sapiens, UniProt Q9HCF6)", "type": "cell-based", "details": "qualitative; PregS 35 μM, primidone 25 μM", "summary_of_the_method": "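HEK293 cells were grown in MEM with Earle's salts, 10% FCS, 2 mM L-glutamine and penicillin/streptomycin. 1–2 days after seeding, they were transfected with 2 μg plasmid encoding human TRPM3α2 C-terminally fused to YFP and used 2 days later. For [Ca²⁺]i measurement, 35 μM PregS and 25 μM test compound were added sequentially. Nontransfected HEK293 cells served as control.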"}, "C57BL/6J mice [10]": {"system": "C57BL/6J mice", "assay": "Exploratory motor activity", "type": "in vivo, mouse", "details": "primidone 10 mg·kg^−1 i.p., after 120 minutes", "summary_of_the_method": "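Male C57BL/6J mice, 10–12 weeks old. Test compound was suspended in 0.5% Tween 20, which also served as vehicle control, and given i.p. Travelled distance in an opaque open-field box was video-tracked for 5 min, both immediately before the hot plate test and 120 min after dosing. n = 10 each; mean ± SEM; one-way ANOVA.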"}},
  "data": [
    {"smiles": "O=C(O)c1ccccc1Nc1cccc(C(F)(F)F)c1", "note": "[flufenamic acid]", "values": [
      {"measurement": "TRPM3 inhibition relative to mefenamic acid", "setting": "mouse TRPM3α2 [1]", "result": "less potent and poorly specific TRPM3 inhibitors"}
    ]},
    {"smiles": "O=C(O)Cc1ccccc1Nc1c(Cl)cccc1Cl", "note": "[diclofenac]", "values": [
      {"measurement": "Share of deprotonized, negatively charged microspecies", "setting": "[2]", "result": "> 99", "unit": "%"},
      {"measurement": "Hill coefficient of TRPM3 inhibition", "setting": "mouse TRPM3α2 [1]", "result": "1.2 ± 0.1"},
      {"measurement": "Effect on PregS-induced inward and outward currents", "setting": "mouse TRPM3α2 [3]; 25 μM diclofenac in bath, 35 μM PregS", "result": "almost completely abolished"},
      {"measurement": "Effect of intracellularly perfused drug on PregS-induced currents", "setting": "mouse TRPM3α2 [3]; 25 μM diclofenac in pipette solution", "result": "did not prevent PregS-induced currents"},
      {"measurement": "inhibition at 5 µM", "setting": "mouse TRPM3α2 [3]; read-out: Inhibition of depolarizing inward currents", "result": "~70", "unit": "%"},
      {"measurement": "Attenuation of responses to AITC stimulation", "setting": "human ankyrin-like TRPA1; diclofenac at concentrations higher than 50 μM", "result": "about 50%"},
      {"measurement": "EC50", "setting": "TRPA1", "result": 210, "unit": "µM"},
      {"measurement": "Inhibition of menthol-induced TRPM8 activation", "setting": "human TRPM8", "result": "almost unaffected"},
      {"measurement": "Inhibition of H2O2-induced [Ca2+]i signals", "setting": "human TRPM2", "result": "partial inhibition"}
    ]},
    {"smiles": "Cc1c(Cl)cccc1Nc1ccccc1C(=O)O", "note": "[tolfenamic acid]", "values": [
      {"measurement": "TRPM3 inhibition relative to mefenamic acid", "setting": "mouse TRPM3α2 [1]", "result": "less potent and poorly specific TRPM3 inhibitors"}
    ]},
    {"smiles": "CCC1(c2ccccc2)C(=O)NC(=O)NC1=O", "note": "[phenobarbital]", "values": [
      {"measurement": "Plasma concentration of the major active metabolite during primidone therapy", "setting": "[4]", "result": "15 to 40", "unit": "µM"}
    ]},
    {"smiles": "CCC1(c2ccccc2)C(=O)NCNC1=O", "note": "[primidone]", "values": [
      {"measurement": "Latency to tail withdrawal", "setting": "C57BL/6J mice [5]", "result": "prolonged the latency to tail withdrawal"},
      {"measurement": "Latency and total response duration to PregS-induced pain", "setting": "C57BL/6J mice [6]; primidone 0.5 mg·kg^−1 i.p., 20 minutes before PregS 5 nmol i.pl.", "result": "significant antinociception"},
      {"measurement": "Nociception as duration per single response, compared with controls", "setting": "C57BL/6J mice [6]; primidone 0.5 mg·kg^−1 i.p.", "result": "significantly reduced"},
      {"measurement": "Nociception as duration per single response, compared with controls", "setting": "C57BL/6J mice [6]; primidone 10 mg·kg^−1 i.p.", "result": "intensified"},
      {"measurement": "Number of responses to PregS", "setting": "C57BL/6J mice [6]; primidone 0.5, 2 and 10 mg·kg^−1 i.p.", "result": "not altered"},
      {"measurement": "Inhibition of capsaicin-induced TRPV1 activation", "setting": "rat TRPV1", "result": "no apparent inhibition"},
      {"measurement": "Therapeutic plasma concentrations", "setting": "[4]", "result": "20 to 50", "unit": "µM"},
      {"measurement": "Plasma protein binding", "setting": "[4]; no reference given", "result": "less than 10%"},
      {"measurement": "Relative distribution volume", "setting": "[4]; no reference given", "result": 0.6, "unit": "L/kg"},
      {"measurement": "Effect on [Ca2+]i during heat-induced TRPM3 activation", "setting": "mouse TRPM3α2 [7]", "result": "rapid and reversible decrease in [Ca^2+]i"},
      {"measurement": "Inhibition of [Ca2+]i responses of capsaicin treatment", "setting": "rat DRG neurones; 2 μM capsaicin, data not shown", "result": "not discernibly inhibited"},
      {"measurement": "Effect on [Ca2+]i in PregS-responsive DRG neurones", "setting": "rat DRG neurones; PregS 35 μM", "result": "immediate decrease in [Ca^2+]i"},
      {"measurement": "Response latency on the hot plate", "setting": "C57BL/6J mice [8]; primidone 10 mg·kg^−1 i.p.", "result": "did not differ from controls"},
      {"measurement": "Response latency on the hot plate", "setting": "C57BL/6J mice [8]; primidone 0.5 and 2 mg·kg^−1 i.p.", "result": "prolonged the response latency"},
      {"measurement": "IC50", "setting": "mouse TRPM3α2 [1]", "result": "~600", "unit": "nM"},
      {"measurement": "Hill coefficient of TRPM3 inhibition", "setting": "mouse TRPM3α2 [1]", "result": "1.4 ± 0.2"},
      {"measurement": "CFA-induced sensitization, hot plate latency", "setting": "C57BL/6J mice [9]", "result": "prevented the signs of CFA-induced sensitization"},
      {"measurement": "Effect on PregS-induced responses at the human TRPM3 channel", "setting": "human TRPM3α2", "result": "confirmed the effectiveness"},
      {"measurement": "Effect on omega pore-like currents evoked by coapplied PregS and clotrimazole", "setting": "mouse TRPM3α2 [3]; 10 μM primidone, 40 μM PregS and 10 μM clotrimazole", "result": "inhibited"},
      {"measurement": "Effect on PregS-induced inward currents", "setting": "mouse TRPM3α2 [3]; 3 and 5 μM primidone, 35 μM PregS", "result": "almost completely abolished"},
      {"measurement": "Potency to block TRPM3 currents", "setting": "mouse TRPM3α2 [3]; electrophysiological recordings", "result": "submicromolar potency"},
      {"measurement": "Inhibition of AITC-induced TRPA1 activation", "setting": "human ankyrin-like TRPA1", "result": "no apparent inhibition"},
      {"measurement": "Exploratory activity (travelled distance)", "setting": "C57BL/6J mice [10]", "result": "slight reduction of exploratory activity"},
      {"measurement": "Inhibition of menthol-induced TRPM8 activation", "setting": "human TRPM8", "result": "no apparent inhibition"}
    ]},
    {"smiles": "CNCCCC12CCC(c3ccccc31)c1ccccc12", "note": "[maprotiline]", "values": [
      {"measurement": "Inhibition of capsaicin-induced TRPV1 activation", "setting": "rat TRPV1", "result": "no apparent inhibition"},
      {"measurement": "Inhibition of AITC-induced TRPA1 activation", "setting": "human ankyrin-like TRPA1", "result": "no apparent inhibition"},
      {"measurement": "Inhibition of menthol-induced TRPM8 activation", "setting": "human TRPM8", "result": "no apparent inhibition"}
    ]}
  ]
}
